SMILES strings stand for the structures.

The results in this text go back to ChEMBL document CHEMBL2417409 (Eur J Med Chem, 2013).

Assay [1] concerns the target T1, Sucrase-isomaltase, intestinal (Rattus norvegicus, UniProt P23739). Description: Inhibition of rat intestine sucrase using sucrose as substrate incubated for 10 mins prior to substrate addition measured after 40 mins by glucose oxidase colorimetric method. Put shortly:
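Crude enzyme from centrifuged (12,000 g, 30 min) intestinal supernatant containing both maltase and sucrase. Test compound (1 mg/mL stock, DMSO) preincubated with enzyme at 37 C for 10 min. Substrate in 0.1 M phosphate buffer pH 6.9 (maltose 0.58 mM or sucrose 20 mM) added, then 40 min at 37 C. Quenched at 80 C for 15 min. Released glucose measured by glucose oxidase kit.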

Assay [2] has as its system Radical scavenging activity. Description: Antioxidant activity assessed as DPPH radical scavenging activity at 10 mg/ml after 15 mins by spectrophotometry. The assay is classed as functional. Put shortly:
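Sample (10 µL at 0.1, 1.0 or 10.0 mg/mL) mixed with 0.1 mM DPPH in methanol (150 µL), kept in the dark at room temperature on a shaker for 15 min. Percentage scavenging = [(A0 − A1)/A0] × 100, with A0 and A1 the absorbance without and with sample.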
A general note: Loss of DPPH colour is used to gauge radical scavenging.

For another assay, the system named is Saccharomyces cerevisiae. Description: Inhibition of yeast type 1 alpha-glucosidase using PNPG as substrate at 10 mg/ml incubated for 10 mins prior to substrate addition measured after 20 mins by spectrophotometry.
Assay [3] can be described thus: Inhibition of yeast type 1 alpha-glucosidase using PNPG as substrate incubated for 10 mins prior to substrate addition measured after 20 mins by spectrophotometry. Also noted: species or system Saccharomyces cerevisiae.
Assay [4] concerns the target Sucrase-isomaltase, intestinal (Rattus norvegicus) (UniProt P23739). Description: Inhibition of rat intestine sucrase using sucrose as substrate at 10 mg/ml incubated for 10 mins prior to substrate addition measured after 40 mins by glucose oxidase colorimetric method.
Assay [5] relates to Radical scavenging activity. Description: Antioxidant activity assessed as DPPH radical scavenging activity after 15 mins by spectrophotometry. The assay is classed as functional. The gist of the method: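 Sample (10 µL at 0.1, 1.0 or 10.0 mg/mL) mixed with 0.1 mM DPPH in methanol (150 µL), kept in the dark at room temperature on a shaker for 15 min. Absorbance read at 517 nm. Percentage scavenging = [(A0 − A1)/A0] × 100, with A0 and A1 the absorbance without and with sample.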

Assay [6] relates to Maltase-glucoamylase, intestinal (Rattus norvegicus). Description: Inhibition of rat intestine maltase using maltose as substrate at 10 mg/ml incubated for 10 mins prior to substrate addition measured after 40 mins by glucose oxidase colorimetric method.
In assay [7] the target is T1, Sucrase-isomaltase, intestinal. Description: Non-competitive inhibition of rat intestine sucrase using sucrose as substrate by Lineweaver-Burk plot analysis. The gist of the method: (§1)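 Same maltase/sucrase reactions, with activity held at 0.45 (maltase) and 0.09 (sucrase) U/mg protein. Inhibitor 0 to 20.4 mM against substrate 1.0 to 20.0 mM. Vmax and Km obtained from Lineweaver–Burk intercepts and slopes. Ki (EI) from a secondary plot of slope versus inhibitor concentration; Ki′ (ESI) from a secondary plot of intercept versus inhibitor concentration.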

Assay [8] has the same target. Description: Competitive inhibition of rat intestine sucrase using sucrose as substrate by Lineweaver-Burk plot analysis. The gist of the method:
as §1

Sucrase-isomaltase, intestinal (Rattus norvegicus), sequence (P23739 1-1013 limits assumed): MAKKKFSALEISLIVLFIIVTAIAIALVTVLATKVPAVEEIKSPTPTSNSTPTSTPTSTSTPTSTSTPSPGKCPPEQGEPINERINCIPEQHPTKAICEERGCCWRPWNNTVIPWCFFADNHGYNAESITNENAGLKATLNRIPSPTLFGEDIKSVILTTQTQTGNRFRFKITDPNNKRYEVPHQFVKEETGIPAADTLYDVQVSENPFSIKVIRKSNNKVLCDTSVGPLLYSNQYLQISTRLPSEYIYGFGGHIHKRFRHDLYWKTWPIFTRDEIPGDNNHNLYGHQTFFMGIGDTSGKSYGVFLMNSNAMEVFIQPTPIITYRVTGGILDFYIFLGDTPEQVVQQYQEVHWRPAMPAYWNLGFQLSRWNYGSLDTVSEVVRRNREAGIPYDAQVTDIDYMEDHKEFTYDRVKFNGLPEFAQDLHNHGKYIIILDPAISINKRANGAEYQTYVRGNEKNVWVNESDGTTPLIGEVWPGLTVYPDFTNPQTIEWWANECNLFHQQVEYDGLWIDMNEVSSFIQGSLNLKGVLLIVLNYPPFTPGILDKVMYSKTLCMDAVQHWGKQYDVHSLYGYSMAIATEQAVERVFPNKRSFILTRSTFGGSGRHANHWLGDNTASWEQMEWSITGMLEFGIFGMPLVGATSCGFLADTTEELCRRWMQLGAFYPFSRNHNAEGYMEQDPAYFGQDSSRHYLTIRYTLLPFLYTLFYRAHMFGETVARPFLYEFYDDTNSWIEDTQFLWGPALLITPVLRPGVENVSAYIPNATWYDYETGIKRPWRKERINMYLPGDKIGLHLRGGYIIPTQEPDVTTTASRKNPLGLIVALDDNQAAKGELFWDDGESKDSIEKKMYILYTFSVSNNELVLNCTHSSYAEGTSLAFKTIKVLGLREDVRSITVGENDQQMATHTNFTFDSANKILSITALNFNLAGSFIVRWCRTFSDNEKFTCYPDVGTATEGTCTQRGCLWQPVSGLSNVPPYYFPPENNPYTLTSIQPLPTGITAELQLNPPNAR
Sucrase-isomaltase, intestinal (Rattus norvegicus), sequence (P23739 1014-1841 limits assumed): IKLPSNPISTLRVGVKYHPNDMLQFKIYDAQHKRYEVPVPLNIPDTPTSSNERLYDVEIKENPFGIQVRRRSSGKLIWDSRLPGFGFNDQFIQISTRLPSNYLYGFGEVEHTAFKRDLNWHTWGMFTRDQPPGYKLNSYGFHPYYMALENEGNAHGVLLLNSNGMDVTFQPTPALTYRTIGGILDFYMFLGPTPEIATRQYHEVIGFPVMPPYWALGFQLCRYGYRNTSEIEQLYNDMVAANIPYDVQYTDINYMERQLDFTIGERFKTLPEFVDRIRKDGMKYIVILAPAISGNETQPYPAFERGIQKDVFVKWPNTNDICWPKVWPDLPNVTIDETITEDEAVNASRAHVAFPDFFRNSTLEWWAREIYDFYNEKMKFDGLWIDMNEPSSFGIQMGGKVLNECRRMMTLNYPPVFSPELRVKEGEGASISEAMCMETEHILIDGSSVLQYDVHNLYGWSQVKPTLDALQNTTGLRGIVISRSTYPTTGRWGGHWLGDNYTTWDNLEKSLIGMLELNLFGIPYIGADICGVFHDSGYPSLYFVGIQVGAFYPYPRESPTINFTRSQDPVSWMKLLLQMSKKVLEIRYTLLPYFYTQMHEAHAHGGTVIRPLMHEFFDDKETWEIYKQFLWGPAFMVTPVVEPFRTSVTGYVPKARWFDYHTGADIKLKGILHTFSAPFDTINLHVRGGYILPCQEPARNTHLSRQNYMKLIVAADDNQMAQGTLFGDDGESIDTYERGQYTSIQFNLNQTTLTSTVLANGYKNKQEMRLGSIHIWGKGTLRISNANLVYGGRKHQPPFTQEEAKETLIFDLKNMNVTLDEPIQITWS
T1 sequence (P23739 1-1013 limits assumed): as the sequence (P23739 1-1013 limits assumed) above
T1 sequence (P23739 1014-1841 limits assumed): as the sequence (P23739 1014-1841 limits assumed) above

As to `COc1cc(/C=C/C(=O)O[C@H]2C[C@@H](O)[C@H](O)[C@@H](O)[C@H]2O)ccc1O`, half-maximal inhibition in [1] (IC50) required 171 µM. Also, the inhibition is < 50% in assay [2] and < 30% in the assay with Saccharomyces cerevisiae.
For the molecule `C[C@H]1O[C@H](O[C@H]2[C@H](O)[C@@H](O)[C@@H](O[C@H]3[C@H](O)[C@@H](O)C(O)O[C@@H]3CO)O[C@@H]2CO)[C@H](O)[C@@H](O)[C@@H]1N[C@H]1C=C(CO)[C@@H](O)[C@H](O)[C@H]1O` (stereo partly drawn) [ACARBOSE], in assay [3], the half-inhibitory concentration (IC50) stood at 404 µM.
As for `COc1cccc(/C=C/C(=O)O[C@H]2C[C@@H](O)[C@H](O)[C@@H](O)[C@H]2O)c1`, the inhibition in assay [4] is < 30%.
For the molecule `COc1cc(/C=C/C(=O)O[C@@H]2C[C@@H](O)[C@H](O)[C@@H](O)[C@H]2O)ccc1O`, half-maximal inhibition in [1] (IC50) required 67.2 µM. The inhibition in assay [2] was < 50%; in the assay with Saccharomyces cerevisiae, < 30%.
As to `O=C(O)/C=C/c1ccc(O)c(O)c1` [CAFFEIC ACID], the IC50 in [1] amounted to 87.4 µM; in assay [5], 150 µM. Moreover, the inhibition with Saccharomyces cerevisiae was < 30%.
In turn, `O=C(/C=C/c1ccc(O)c(O)c1)O[C@H]1C[C@@H](O)[C@H](O)[C@@H](O)[C@H]1O` registered a 50% inhibitory concentration (IC50) in assay [1] of 954 µM. Moreover, the inhibition was < 50% in assay [2] and < 30% in the assay with Saccharomyces cerevisiae.
Turning to `COc1ccccc1/C=C/C(=O)O[C@@H]1C[C@@H](O)[C@H](O)[C@@H](O)[C@H]1O`, the inhibition in [4] is < 30%.
On the same count and under the same terms, then `COc1ccc(/C=C/C(=O)O[C@@H]2C[C@@H](O)[C@H](O)[C@@H](O)[C@H]2O)cc1OC`, with < 30%.
On to `COc1ccc(O)c(C(C)(C)C)c1.COc1ccc(O)cc1C(C)(C)C` [BUTYLATED HYDROXYANISOLE], for which, in assay [5], the IC50 came out at 0.1 µM.
In the case of `COc1cccc(/C=C/C(=O)O[C@@H]2C[C@@H](O)[C@H](O)[C@@H](O)[C@H]2O)c1`, the inhibition in [4] is < 30%.
Molecule `COc1ccc(/C=C/C(=O)O[C@H]2C[C@@H](O)[C@H](O)[C@@H](O)[C@H]2O)cc1O` gave a 50% inhibitory concentration (IC50) in [1] of 805 µM. Besides, the inhibition in [2] is < 50%; in the assay on Saccharomyces cerevisiae, < 30%.
Regarding `COc1ccc(/C=C/C(=O)O[C@H]2C[C@@H](O)[C@H](O)[C@@H](O)[C@H]2O)cc1`, the inhibition in [2] was < 50%; in [6], < 30%; in assay [4], < 30%; with Saccharomyces cerevisiae, < 30%.
Consider `COc1cc(/C=C/C(=O)O[C@@H]2C[C@@H](O)[C@H](O)[C@@H](O)[C@H]2O)cc(OC)c1OC`, for which the inhibition in [2] is < 50%; in [6], < 30%; in assay [4] it was < 30%; in the assay on Saccharomyces cerevisiae, < 30%.
In the case of `COc1ccc(/C=C/C(=O)O[C@H]2C[C@@H](O)[C@H](O)[C@@H](O)[C@H]2O)cc1OC`, the inhibition in assay [4] was < 30%.
Regarding `COc1ccccc1/C=C/C(=O)O[C@H]1C[C@@H](O)[C@H](O)[C@@H](O)[C@H]1O`, the inhibition in assay [4] was < 30%.
Turning to `O=C(/C=C/c1ccc(O)c(O)c1)O[C@@H]1C[C@@H](O)[C@H](O)[C@@H](O)[C@H]1O`, the Ki in assay [7] was 47.5 µM; in [8] it was 22.4 µM. Also, the IC50 in [1] amounted to 43.6 µM; in assay [5] it was 110 µM. In addition, the inhibition in the assay on Saccharomyces cerevisiae is < 30%.
Take `COc1ccc(/C=C/C(=O)O[C@@H]2C[C@@H](O)[C@H](O)[C@@H](O)[C@H]2O)cc1`: the inhibition was < 50% in [2], < 30% in [6], < 30% in assay [4] and < 30% in the assay with Saccharomyces cerevisiae.
For `COc1ccc(/C=C/C(=O)O[C@@H]2C[C@@H](O)[C@H](O)[C@@H](O)[C@H]2O)cc1O`, the IC50 in assay [1] is 53 µM. In addition, the inhibition in assay [2] was < 50%; with Saccharomyces cerevisiae it was < 30%.

A word on the IC50: it is the concentration that inhibits the measured activity by half. For orientation: inhibition means the relative decrease from the control value, in per cent. Broadly, the Ki is a dissociation constant, usually derived from enzyme kinetics or from competition with a known ligand.
